Assay results reported in ChEMBL document CHEMBL3734708, “Synthesis, cytotoxicity and antiviral evaluation of new series of imidazo[4,5-g]quinoline and pyrido[2,3-g]quinoxalinone derivatives” (Eur J Med Chem, 2015).

How the values were obtained:
[1] = system: Vesicular stomatitis virus; test: Antiviral activity against VSV Indiana ATCC VR-158 infected in african green monkey Vero-76 cells after 2 days by plaque reduction assay; format: functional, organism-based; conditions: Indiana ATCC VR-158, Vero 76, 48 h
Coxsackievirus B5 = test: Antiviral activity against CVB-5 virus Faulkner ATCC VR-185 infected in african green monkey Vero-76 cells after 3 days by plaque reduction assay; format: functional, organism-based; conditions: Enterovirus B, Faulkner ATCC VR-185, Vero 76, 72 h
[2] = Cytotoxicity against BHK21 cells assessed as reduction in cell viability after 72 hrs by MTT assay; format: cell-based, Mesocricetus auratus, BHK-21; conditions: hamster
Method in brief: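 BHK cells seeded at 1 × 10^6 cells/mL in MEM-E with L-glutamine, 1 mM sodium pyruvate, kanamycin and 10% FBS. Mock-infected cells exposed to serial dilutions of compound at 37 °C, 5% CO2, run in parallel with the antiviral assays. Viability by MTT at 72 h. CC50 by linear regression vs untreated controls. Mean of three independent determinations.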

Vaccinia virus = test: Antiviral activity against VV Elstree ATCC VR-1549 infected in african green monkey Vero-76 cells after 3 days by plaque reduction assay; format: functional, organism-based; conditions: Orthopoxvirus vaccinia, Elstree ATCC VR-1549, Vero 76, 72 h
[3] = Cytotoxicity against african green monkey Vero 76 cells assessed as reduction in cell viability after 48 to 96 hrs by MTT assay; format: cell-based; conditions: chlorocebus sabaeus
Method in brief: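 Vero-76 cells plated at 4 × 10^5 cells/mL in D-MEM with L-glutamine, kanamycin and 10% FBS. Incubated with serial dilutions of test compounds at 37 °C, 5% CO2 for 48-96 h. Viability by MTT. CC50 by linear regression relative to untreated cells. Mean of three independent runs.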

[4] = Cytotoxicity against human MT4 cells assessed as reduction in cell proliferation after 96 hrs by MTT assay; format: cell-based
Method in brief: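 MT-4 cells in exponential growth seeded at 1 × 10^5 cells/mL in RPMI-1640 with 10% FBS and penicillin/streptomycin. Cultured with serial compound dilutions at 37 °C, 5% CO2. MTT viability after 96 h. CC50 by linear regression against untreated controls. Mean of three independent determinations.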

[5] = system: Respiratory syncytial virus; test: Antiviral activity against RSVA2 ATCC VR-1540 infected in african green monkey Vero-76 cells after 5 days by plaque reduction assay; format: functional, organism-based; conditions: human respiratory syncytial virus, A2 ATCC VR-1540, Vero 76, 120 h
Human alphaherpesvirus 1 = test: Antiviral activity against HSV-1 KOS ATCC VR- 1493 infected in african green monkey Vero-76 cells after 3 days by plaque reduction assay; format: functional, organism-based; conditions: Human alphaherpesvirus 1, KOS ATCC VR1493, Vero 76, 72 h
[6] = system: Human immunodeficiency virus 1; test: Antiviral activity against HIV-1 3B infected in human MT4 cells assessed as protection against virus-induced cytopathic effect after 4 days by MTT assay; format: functional, organism-based; conditions: Human immunodeficiency virus 1, 3B, MT4, 96 h
Method in brief: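 MT-4 cells (1 × 10^4/well in RPMI) with or without serial compound dilutions, infected with HIV-1 at 100 CCID50 (m.o.i. 0.01). After 4 days at 37 °C, protection from cytopathogenicity read by MTT. EC50 by linear regression versus untreated controls; mean of three independent determinations.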

Yellow fever virus = test: Antiviral activity against YFV 17-D vaccine (Stamaril Pasteur J07B01) infected in BHK21 cells assessed as protection against virus-induced cytopathic effect after 3 or 4 days by MTT assay; format: functional, organism-based; conditions: BHK-21
Method in brief: (§1)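 BHK-21 (YFV, Reo-1) or MDBK (BVDV) cells seeded at 5 × 10^4 or 3 × 10^4 cells/well and grown overnight to confluence. Monolayers infected at m.o.i. 0.01 in maintenance medium (MEM-Earle, 0.5% inactivated FBS). Serial compound dilutions added 2 h after infection; 37 °C for 3-4 days. Viability read by MTT. EC50 by linear regression versus untreated controls; mean of three determinations.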

[7] = system: Mammalian orthoreovirus 1; test: Antiviral activity against Reovirus 1 ATCC VR- 214 infected in BHK21 cells assessed as protection against virus-induced cytopathic effect after 3 or 4 days by MTT assay; format: functional, cell-based; conditions: Mammalian orthoreovirus 1, ATCC VR- 214, BHK-21; method in brief: as §1
[8] = system: Human poliovirus 1 strain Sabin; test: Antiviral activity against Human poliovirus 1 strain Sabin 1 virus infected in african green monkey Vero-76 cells after 2 days by plaque reduction assay; format: functional, organism-based; conditions: Enterovirus C, 1, Vero 76, 48 h
[9] = Cytotoxicity against MDBK cells assessed as reduction in cell viability after 72 hrs by MTT assay; format: cell-based, Bos taurus; conditions: cattle
Method in brief: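 MDBK cells seeded at 6 × 10^5 cells/mL in MEM-E with L-glutamine, 1 mM sodium pyruvate, kanamycin and 10% horse serum. Mock-infected cultures held with serial compound dilutions at 37 °C, 5% CO2. MTT viability read after 72 h. 50% cytotoxic concentration from linear regression as % of untreated controls. Three independent determinations.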

[10] = system: Bovine viral diarrhea virus 1; test: Antiviral activity against BVDV NADL ATCC VR-534 infected in MDBK cells assessed as protection against virus-induced cytopathic effect after 3 or 4 days by MTT assay; format: functional, organism-based; conditions: Bovine viral diarrhea virus isolates and strains, NADL ATCC VR-534, MDBK; method in brief: as §1

Structure (SMILES)	EC50 [1] [µM]	EC50 (Coxsackievirus B5) [µM]	CC50 at 72 h [2] [µM]	EC50 (Vaccinia virus) [µM]	CC50 [3] [µM]	CC50 at 96 h [4] [µM]	EC50 [5] [µM]	EC50 (Human alphaherpesvirus 1) [µM]	EC50 [6] [µM]	EC50 (Yellow fever virus) [µM]	EC50 [7] [µM]	EC50 [8] [µM]	CC50 at 72 h [9] [µM]	EC50 [10] [µM]
O=c1cnn([C@@H]2O[C@H](CO)[C@@H](O)[C@H]2O)c(=O)[nH]1 [6-AZAURIDINE]	1.2	≥ 12.5												
Cn1c(=O)c(-c2cccs2)nc2c(Cl)c3ncccc3cc21	> 100	> 100	> 100	> 100	> 100	> 100	> 100	> 100	> 100	> 100	> 100	> 100	> 100	2
CCn1c(=O)c(-c2ccccc2)nc2c(Cl)c3ncccc3cc21	> 60	> 60	> 100	> 60	60	> 100	> 60	> 60	> 100	> 100	> 100	> 60	> 100	> 100
O=c1c(-c2ccccc2)nc2cc3cccnc3c(Cl)c2n1CC1CCCCC1	> 20	> 20	15	> 20	20	23	> 20	> 20	> 23	> 15	> 15	> 20	50	4
COc1nc2cc3cccnc3c(Cl)c2nc1Cc1ccccc1	> 100	> 100	> 100	> 100	> 100	> 100	> 100	> 100	> 100	> 100	> 100	> 100	> 100	6
O=c1c(-c2ccccc2)nc2c(Cl)c3ncccc3cc2n1Cc1ccc([N+](=O)[O-])cc1	> 100	> 100	> 100	> 100	> 100	> 100	> 100	> 100	> 100	> 100	> 100	> 100	> 100	> 100
c1ccc(Cc2nc3cc4cccnc4cc3n2CC2CCCCC2)cc1	> 25	> 25	71	> 25	25	10	> 25	> 25	> 10	> 71	> 71	> 25	> 100	10
CCCn1c(=O)c(-c2ccccc2)nc2cc3cccnc3c(Cl)c21	> 50	7	> 100	> 50	50	40	> 50	> 50	> 40	> 100	> 100	> 50	40	33
O=[N+]([O-])c1ccc(COc2nc3cc4cccnc4c(Cl)c3nc2-c2ccccc2)cc1	> 100	> 100	> 100	> 100	> 100	> 100	> 100	> 100	> 100	> 100	> 100	> 100	> 100	> 100
Cn1c(=O)c(-c2ccccc2)nc2c(Cl)c3ncccc3cc21	> 100	17	> 100	> 100	> 100	> 100	> 100	> 100	> 100	> 100	> 100	38	> 100	16
CC(C)c1nc2c(Cl)c3ncccc3cc2[nH]c1=O	> 100	> 100	> 100	> 100	> 100	> 100	> 100	> 100	> 100	> 100	> 100	> 100	> 100	> 100
C[C@@]1(O)[C@H](O)[C@@H](CO)O[C@H]1n1ccc(N)nc1=O					16						> 100			
CCCn1c(-c2ccccc2)nc2cc3cccnc3cc21	> 90	13	> 100	> 90	90	62	> 90	> 90	> 62	> 100	> 100	> 90	> 100	> 100
CCOc1nc2cc3cccnc3c(Cl)c2nc1-c1ccccc1	> 50	> 50	> 100	> 50	50	> 100	> 50	> 50	> 100	> 100	> 100	> 50	> 100	73
O=c1c(-c2ccccc2)nc2c(Cl)c3ncccc3cc2n1Cc1ccccc1	> 90	> 90	> 100	> 90	90	88	> 90	> 100	> 88	> 100	> 100	> 90	> 100	46
Nc1ccn(C[C@@H](CO)OCP(=O)(O)O)c(=O)n1 [CIDOFOVIR]		> 100		19										
O=c1c(-c2ccccc2)nc2cc3cccnc3c(Cl)c2n1C1CCCCC1	> 70	> 70	> 100	> 70	70	48	> 70	> 70	> 48	> 100	> 100	> 70	> 100	4
O=c1c(-c2cccs2)nc2cc3cccnc3c(Cl)c2n1C1CCCCC1	> 100	> 100	> 100	> 100	> 100	> 100	> 100	> 100	> 100	> 100	> 100	> 100	> 100	15
C#C[C@@]1(O)[C@H](O)[C@@H](CO)O[C@H]1n1ccc(N)nc1=O [2'-ETHYNYL-D-CYTIDINE]		> 100					23					27		
Nc1nc2c(ncn2COCCO)c(=O)[nH]1 [ACYCLOVIR]		> 100												
C[C@@]1(O)[C@H](O)[C@@H](CO)O[C@H]1n1cnc2c(=O)[nH]c(N)nc21 [2'-B-METHYL-GUANOSINE]			1.1							> 100	1.9		> 100	
